These results are taken from paper PMC9055608 (RSC Advances, 2020).

One data set relates to SKOV3. Kind of data set: MTT cell proliferation assay, SKOV3. The class given is cell-based, human. Particulars: SKOV3, ovary; MTT, 72 h. The essentials:
(§1)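 ATCC lines grown in DMEM or RPMI-1640 with 10% heat-inactivated FBS and 1% penicillin/streptomycin at 37 °C, 5% CO2. Log-phase cells seeded at about 4000–5000/well and left to adhere 24 h. Sextuplicate wells, 72 h. MTT for 4 h, then DMSO and absorbance. IC50 taken from dose–response curves.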

Another data set deals with N87. The experiment in a line: MTT cell proliferation assay, N87. Particulars: N87, stomach; MTT, 72 h. The format is cell-based, human. The essentials:
as §1

In data set [1] the test system is MCF-7 xenograft tumour. Kind of data set: Drug efficacy in vivo, MCF-7 breast cancer model. More on the design: species or system nude mice. To be noted: positive control.
The next data set has as its system A-549. Kind of data set: MTT cell proliferation assay, A-549. To be noted: A-549, lung; MTT, 72 h. The format is cell-based, human. The essentials: as §1
A further data set has as its system SKBR3. Kind of data set: MTT cell proliferation assay, SKBR3. The class given is cell-based, human. Particulars: SKBR3, breast; MTT, 72 h. The essentials:
as §1

The subject of another data set is DU-145. The experiment in a line: MTT cell proliferation assay, DU-145. The class given is cell-based, human. Particulars: DU-145, prostate; MTT, 72 h. The essentials:
as §1

Another data set deals with MDA-MB231. Kind of data set: MTT cell proliferation assay, MDA-MB231. To be noted: MDA-MB231, breast; MTT, 72 h. The class given is cell-based, human. The essentials: as §1
On the technique in general: Tetrazolium dyes change colour on reduction, which living cells bring about.

Another data set concerns HT-29. Kind of data set: MTT cell proliferation assay, HT-29. Particulars: HT-29, colon; MTT, 72 h. The class given is cell-based, human. The essentials:
as §1

In another data set the test system is MDA-MB453. The experiment in a line: MTT cell proliferation assay, MDA-MB453. To be noted: MDA-MB453, breast; MTT, 72 h. The format is cell-based, human. The essentials:
as §1

Data set [2] concerns MCF-7 xenograft tumour. The experiment in a line: Pathological tissue sections. The class given is in vivo, nude mice. Particulars: positive control group, cisplatin 5 mg kg^−1. The essentials:
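Tumour-bearing nude mice were anaesthetised and killed after the 9-day dosing. Heart, liver, spleen, lung, kidney, brain and tumour were fixed in 10% formalin, embedded in paraffin, cut into 4 μm sections and stained with haematoxylin–eosin.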

In a further data set the test system is MCF-7. Kind of data set: MTT cell proliferation assay, MCF-7. The class given is cell-based, human. To be noted: MCF-7, breast; MTT, 72 h. The essentials:
as §1

The conditions of data set [3]: cisplatin; cited from earlier work.
The subject of a further data set is SKMEL-28. The experiment in a line: MTT cell proliferation assay, SKMEL-28. The class given is cell-based, human. Particulars: SKMEL-28, skin; MTT, 72 h. The essentials:
as §1

The subject of another data set is Calu-3. The experiment in a line: MTT cell proliferation assay, Calu-3. The class given is cell-based, human. Particulars: Calu-3, lung; MTT, 72 h. The essentials:
as §1

Data set [4] in a line: Mouse weight during in vivo efficacy study. The arrangement: species or system nude mice. To be noted: during the nine days of treatment.
The test system of a further data set is A375. The experiment in a line: MTT cell proliferation assay, A375. The format is cell-based, human. To be noted: A375, melanoma; MTT, 72 h. The essentials: as §1

Molecules are shown by their SMILES.

The term IC50 denotes the point on the concentration scale where inhibition reaches its midpoint. Higher therefore signals a need for much substance. Consider `N.N.[Cl][Pt][Cl]` [Cisplatin, cis-platinum, reference compound], for which the IC50 in the data set on SKOV3 worked out at 4.15 ± 0.3 µM; with N87, 8.35 ± 0.3 µM; with A-549, 3.03 ± 0.24 µM; in the data set with SKBR3, 3.04 ± 0.17 µM; in the data set with DU-145, 2.82 ± 0.14 µM; in the data set on MDA-MB231, 12.8 ± 0.58 µM. The IC50 with HT-29 came to 4.71 ± 0.17 µM; in the data set with MDA-MB453, 15.4 ± 0.83 µM; in the data set with MCF-7, 11.2 ± 0.6 µM; in the data set on SKMEL-28, 12.9 ± 0.96 µM; in the data set with Calu-3, 7.39 ± 0.25 µM; in the data set with A375, 5.28 ± 0.18 µM. The “Tumour weight (mean)” value in the data set on MCF-7 xenograft tumour [1] (group E, cisplatin 5 mg kg^−1 tail vein for 9 days) is listed as 299.53 ± 109.60. For the same compound, in the data set with MCF-7 xenograft tumour [1] (cisplatin 5 mg kg^−1 for 9 days), the “Inhibition rate (IR) determined as tumour weight” value was 64.10%. Further, the tumour histopathology entry with MCF-7 xenograft tumour [2] was “a large amount of tumour cell necrosis with nucleolysis”. Further, the AUC0→t in data set [3] is recorded as 36 000 μg L^−1 h. Besides, the CL in data set [3] is 0.23 L·kg/h. Also, the “mouse weight course (in words)” value in data set [4] is “obvious weight loss”.
